Experimental data published in publication PMC3349182 (British Journal of Cancer, 2012).

System: patients with advanced, refractory solid tumours
Experiment: Phase I dose escalation: toxicity
Format: in vivo, human
Conditions: treatment-related
Procedure, shortened: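 Oral dosing was once daily in 28-day cycles, escalating by an accelerated design from 0.2 mg/day. Toxicity was graded by NCI CTC v3.0. During cycle 1, patients had weekly examination, blood pressure, full blood count, biochemistry and urinalysis, plus ECGs on days 1 and 8. DLT covered drug-related toxicity in cycle 1: grade ⩾3 toxicity, repeated grade 2 toxicity needing dose reduction, or <75% of planned dose given. The MTD was the highest dose with ≤1/6 patients having a DLT, and 12 more patients were treated at the MTD.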

`COc1cc2nccc(Oc3ccc(NC(=O)NC4CC4)c(Cl)c3)c2cc1C(N)=O` [E7080] was tested. Which “Anorexia (all grades), % of patients” value (0.2–6.4 mg (n=21)) did it give?
The value was 10%.

What about the “Anorexia (all grades), n patients” value (0.2–6.4 mg (n=21)) of the same compound?
The value was 2.

What about the “Constipation (all grades), % of patients” value (0.2–6.4 mg (n=21)) of the same compound?
The value was 10%.

And the “Constipation (all grades), n patients” value (0.2–6.4 mg (n=21))?
The value was 2.

What about the “Diarrhoea (all grades), n patients” value (0.2–6.4 mg (n=21)) of the same compound?
The value was 4.

What about the “Dry skin (all grades), % of patients” value (0.2–6.4 mg (n=21)) of the same compound?
Its value is 5%.

And the “Dry skin (all grades), n patients” value (0.2–6.4 mg (n=21))?
Its value is 1.

What about the “Dysphonia (all grades), % of patients” value (0.2–6.4 mg (n=21)) of the same compound?
Its value is 0%.

And the “Dysphonia (all grades), n patients” value (0.2–6.4 mg (n=21))?
Its value is 0.

And the “Fatigue (all grades), % of patients” value (0.2–6.4 mg (n=21))?
The value was 10%.

What about the “Fatigue (all grades), n patients” value (0.2–6.4 mg (n=21)) of the same compound?
Its value is 2.

And the “Headache (all grades), % of patients” value (0.2–6.4 mg (n=21))?
The value was 0%.

And the “Headache (all grades), n patients” value (0.2–6.4 mg (n=21))?
The value was 0.

What about the “Hypertension (all grades), % of patients” value (0.2–6.4 mg (n=21)) of the same compound?
The value was 10%.

What about the “Hypertension (all grades), n patients” value (0.2–6.4 mg (n=21)) of the same compound?
Its value is 2.

And the “Hypertension Grade 1, % of patients” value (0.2–6.4 mg (n=21))?
Its value is 5%.

What about the “Hypertension Grade 1, n patients” value (0.2–6.4 mg (n=21)) of the same compound?
Its value is 1.

What about the “Hypertension Grade 2, % of patients” value (0.2–6.4 mg (n=21)) of the same compound?
The value was 0%.

And the “Hypertension Grade 2, n patients” value (0.2–6.4 mg (n=21))?
Its value is 0.

What about the “Hypertension Grade 3, % of patients” value (0.2–6.4 mg (n=21)) of the same compound?
Its value is 5%.

What about the “Hypertension Grade 3, n patients” value (0.2–6.4 mg (n=21)) of the same compound?
The value was 1.

What about the “Lethargy (all grades), % of patients” value (0.2–6.4 mg (n=21)) of the same compound?
Its value is 14%.

What about the “Lethargy (all grades), n patients” value (0.2–6.4 mg (n=21)) of the same compound?
Its value is 3.

What about the “Nausea (all grades), % of patients” value (0.2–6.4 mg (n=21)) of the same compound?
The value was 38%.

And the “Nausea (all grades), n patients” value (0.2–6.4 mg (n=21))?
The value was 8.

And the “Proteinuria (all grades), % of patients” value (0.2–6.4 mg (n=21))?
The value was 14%.

And the “Proteinuria (all grades), n patients” value (0.2–6.4 mg (n=21))?
Its value is 3.

What about the “Proteinuria Grade 1, % of patients” value (0.2–6.4 mg (n=21)) of the same compound?
The value was 0%.

What about the “Proteinuria Grade 1, n patients” value (0.2–6.4 mg (n=21)) of the same compound?
Its value is 0.

And the “Proteinuria Grade 2, % of patients” value (0.2–6.4 mg (n=21))?
The value was 14%.

And the “Proteinuria Grade 2, n patients” value (0.2–6.4 mg (n=21))?
Its value is 3.

What about the “Proteinuria Grade 3, % of patients” value (0.2–6.4 mg (n=21)) of the same compound?
Its value is 0%.

What about the “Proteinuria Grade 3, n patients” value (0.2–6.4 mg (n=21)) of the same compound?
The value was 0.

What about the “Stomatitis (all grades), % of patients” value (0.2–6.4 mg (n=21)) of the same compound?
The value was 5%.

What about the “Stomatitis (all grades), n patients” value (0.2–6.4 mg (n=21)) of the same compound?
Its value is 1.

And the “Vomiting (all grades), n patients” value (0.2–6.4 mg (n=21))?
The value was 7.

What about the “Abdominal pain (all grades), % of patients” value (12–20 mg (n=30)) of the same compound?
The value was 7%.

And the “Abdominal pain (all grades), n patients” value (12–20 mg (n=30))?
Its value is 2.

What about the “Anorexia (all grades), % of patients” value (12–20 mg (n=30)) of the same compound?
The value was 17%.

And the “Anorexia (all grades), n patients” value (12–20 mg (n=30))?
The value was 5.

And the “Constipation (all grades), % of patients” value (12–20 mg (n=30))?
The value was 10%.

What about the “Constipation (all grades), n patients” value (12–20 mg (n=30)) of the same compound?
The value was 3.

And the “Diarrhoea (all grades), n patients” value (12–20 mg (n=30))?
Its value is 8.

And the “Dry skin (all grades), % of patients” value (12–20 mg (n=30))?
The value was 10%.

And the “Dry skin (all grades), n patients” value (12–20 mg (n=30))?
The value was 3.

And the “Dysphonia (all grades), % of patients” value (12–20 mg (n=30))?
Its value is 13%.

And the “Dysphonia (all grades), n patients” value (12–20 mg (n=30))?
Its value is 4.

What about the “Fatigue (all grades), % of patients” value (12–20 mg (n=30)) of the same compound?
The value was 23%.

What about the “Fatigue (all grades), n patients” value (12–20 mg (n=30)) of the same compound?
Its value is 7.

And the “Headache (all grades), % of patients” value (12–20 mg (n=30))?
Its value is 7%.

And the “Headache (all grades), n patients” value (12–20 mg (n=30))?
Its value is 2.

What about the “Hypertension (all grades), % of patients” value (12–20 mg (n=30)) of the same compound?
Its value is 40%.

What about the “Hypertension (all grades), n patients” value (12–20 mg (n=30)) of the same compound?
Its value is 12.

And the “Hypertension Grade 1, % of patients” value (12–20 mg (n=30))?
Its value is 7%.

What about the “Hypertension Grade 1, n patients” value (12–20 mg (n=30)) of the same compound?
Its value is 2.

What about the “Hypertension Grade 2, % of patients” value (12–20 mg (n=30)) of the same compound?
The value was 23%.

And the “Hypertension Grade 2, n patients” value (12–20 mg (n=30))?
The value was 7.

And the “Hypertension Grade 3, % of patients” value (12–20 mg (n=30))?
Its value is 10%.

What about the “Hypertension Grade 3, n patients” value (12–20 mg (n=30)) of the same compound?
Its value is 3.

And the “Lethargy (all grades), % of patients” value (12–20 mg (n=30))?
The value was 17%.

And the “Lethargy (all grades), n patients” value (12–20 mg (n=30))?
Its value is 5.

What about the “Nausea (all grades), % of patients” value (12–20 mg (n=30)) of the same compound?
Its value is 17%.

And the “Nausea (all grades), n patients” value (12–20 mg (n=30))?
Its value is 5.

What about the “Proteinuria (all grades), n patients” value (12–20 mg (n=30)) of the same compound?
Its value is 8.

And the “Proteinuria Grade 1, % of patients” value (12–20 mg (n=30))?
Its value is 0%.

And the “Proteinuria Grade 1, n patients” value (12–20 mg (n=30))?
The value was 0.

What about the “Proteinuria Grade 2, % of patients” value (12–20 mg (n=30)) of the same compound?
The value was 20%.

And the “Proteinuria Grade 3, % of patients” value (12–20 mg (n=30))?
The value was 7%.

And the “Proteinuria Grade 3, n patients” value (12–20 mg (n=30))?
Its value is 2.

And the “Stomatitis (all grades), % of patients” value (12–20 mg (n=30))?
The value was 20%.

What about the “Vomiting (all grades), % of patients” value (12–20 mg (n=30)) of the same compound?
The value was 10%.

And the “Vomiting (all grades), n patients” value (12–20 mg (n=30))?
Its value is 3.

And the “Abdominal pain (all grades), % of patients” value (Total (n=82))?
The value was 11%.

And the “Abdominal pain (all grades), n patients” value (Total (n=82))?
The value was 9.

And the “Anorexia (all grades), % of patients” value (Total (n=82))?
The value was 17%.

And the “Anorexia (all grades), n patients” value (Total (n=82))?
Its value is 14.

What about the “Constipation (all grades), % of patients” value (Total (n=82)) of the same compound?
The value was 17%.

What about the “Constipation (all grades), n patients” value (Total (n=82)) of the same compound?
The value was 14.

What about the “Diarrhoea (all grades), n patients” value (Total (n=82)) of the same compound?
The value was 28.

What about the “Dry skin (all grades), % of patients” value (Total (n=82)) of the same compound?
Its value is 20%.

What about the “Dry skin (all grades), n patients” value (Total (n=82)) of the same compound?
The value was 16.

What about the “Dysphonia (all grades), % of patients” value (Total (n=82)) of the same compound?
Its value is 22%.

What about the “Dysphonia (all grades), n patients” value (Total (n=82)) of the same compound?
The value was 18.

And the “Fatigue (all grades), % of patients” value (Total (n=82))?
Its value is 18%.

What about the “Fatigue (all grades), n patients” value (Total (n=82)) of the same compound?
The value was 15.

And the “Headache (all grades), % of patients” value (Total (n=82))?
The value was 13%.

And the “Headache (all grades), n patients” value (Total (n=82))?
The value was 11.

And the “Hypertension (all grades), % of patients” value (Total (n=82))?
Its value is 40%.

And the “Hypertension Grade 1, % of patients” value (Total (n=82))?
The value was 7%.

And the “Hypertension Grade 2, % of patients” value (Total (n=82))?
Its value is 22%.

What about the “Hypertension Grade 2, n patients” value (Total (n=82)) of the same compound?
The value was 18.

And the “Hypertension Grade 3, % of patients” value (Total (n=82))?
Its value is 11%.

And the “Lethargy (all grades), % of patients” value (Total (n=82))?
The value was 23%.

And the “Nausea (all grades), % of patients” value (Total (n=82))?
The value was 37%.

And the “Proteinuria (all grades), % of patients” value (Total (n=82))?
The value was 26%.

And the “Proteinuria (all grades), n patients” value (Total (n=82))?
The value was 21.

And the “Proteinuria Grade 1, % of patients” value (Total (n=82))?
The value was 0%.

And the “Proteinuria Grade 1, n patients” value (Total (n=82))?
Its value is 0.

And the “Proteinuria Grade 2, % of patients” value (Total (n=82))?
The value was 18%.

What about the “Proteinuria Grade 2, n patients” value (Total (n=82)) of the same compound?
Its value is 15.

What about the “Proteinuria Grade 3, % of patients” value (Total (n=82)) of the same compound?
The value was 7%.

And the “Stomatitis (all grades), % of patients” value (Total (n=82))?
Its value is 32%.

And the “Stomatitis (all grades), n patients” value (Total (n=82))?
The value was 26.

And the “Vomiting (all grades), % of patients” value (Total (n=82))?
The value was 23%.
